Laboratory results: ChEMBL document CHEMBL1153606, “Microwave assisted synthesis of new indophenazine 1,3,5-trisubstruted pyrazoline derivatives of benzofuran and their antimicrobial activity” (2009)
Values after ≈ are worked out from the molar mass of the structure shown. Active and inactive are the calls of the source. No cut-off for these calls is given here.

How the values were obtained:
Streptococcus agalactiae [1] = assay: Antibacterial activity against multidrug-resistant Streptococcus agalactiae after 20 hrs by cylinder and well method; format: functional
Outline: (§1)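 Agar diffusion assay: organisms grown overnight on 2% agar with 5% sheep blood under 10% CO2. Inocula were diluted in Ringer solution, treated in Todd–Hewitt medium and spread on agar plates. Drug spots were applied, with about 5 × 10^3 CFU/spot. Plates were held at 37 °C for 20 h. Inhibition zones were read in mm against standard drugs and vehicle.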

Streptococcus pyogenes [2] = assay: Antibacterial activity against multidrug-resistant Streptococcus pyogenes after 20 hrs by cylinder and well method; format: functional; outline: as §1
Streptococcus pneumoniae [3] = assay: Antibacterial activity against multidrug-resistant Streptococcus pneumoniae after 24 hrs by broth microdilution method; format: functional
Outline: (§2)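 MIC was determined in Mueller–Hinton broth.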

Staphylococcus aureus [4] = assay: Antibacterial activity against multidrug-resistant Staphylococcus aureus after 20 hrs by cylinder and well method; format: functional; outline: as §1
Escherichia coli [5] = assay: Antibacterial activity against multidrug-resistant Escherichia coli broth after 24 hrs by broth microdilution method; format: functional; outline: as §2
Streptococcus pyogenes [6] = assay: Antibacterial activity against multidrug-resistant Streptococcus pyogenes after 24 hrs by broth microdilution method; format: functional; outline: as §2
[7] = system: Salmonella enterica subsp. enterica; assay: Antibacterial activity against multidrug-resistant Salmonella typhi after 20 hrs by cylinder and well method; format: functional, Salmonella enterica subsp. enterica serovar Typhi; outline: as §1
Streptococcus agalactiae [8] = assay: Antibacterial activity against multidrug-resistant Streptococcus agalactiae after 24 hrs by broth microdilution method; format: functional; outline: as §2
Streptococcus pneumoniae [9] = assay: Antibacterial activity against multidrug-resistant Streptococcus pneumoniae after 20 hrs by cylinder and well method; format: functional; outline: as §1
Candida albicans = assay: Antifungal activity against Candida albicans after 30 to 72 hrs by agar culture method; format: functional, organism-based
Outline: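 Agar well assay on C. albicans: compounds at a range of concentrations in DMF were loaded into 6 mm wells. Plates were incubated at 30 °C for 30–72 h. Inhibition zones were read in mm against standard drugs.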

[10] = system: Salmonella enterica subsp. enterica; assay: Antibacterial activity against multidrug-resistant Salmonella typhi after 24 hrs by broth microdilution method; format: functional, Salmonella enterica subsp. enterica serovar Typhi; outline: as §2
Staphylococcus aureus [11] = assay: Antibacterial activity against multidrug-resistant Staphylococcus aureus after 24 hrs by broth microdilution method; format: functional; outline: as §2
Pseudomonas aeruginosa [12] = assay: Antibacterial activity against multidrug-resistant Pseudomonas aeruginosa after 20 hrs by cylinder and well method; format: functional; outline: as §1
Pseudomonas aeruginosa [13] = assay: Antibacterial activity against multidrug-resistant Pseudomonas aeruginosa after 24 hrs by broth microdilution method; format: functional; outline: as §2
Escherichia coli [14] = assay: Antibacterial activity against multidrug-resistant Escherichia coli after 20 hrs by cylinder and well method; format: functional; outline: as §1

| SMILES | inhibition zone (IZ) (Streptococcus agalactiae [1]) [mm] | inhibition zone (IZ) (Streptococcus pyogenes [2]) [mm] | MIC (Streptococcus pneumoniae [3]) [µg/mL] | inhibition zone (IZ) (Staphylococcus aureus [4]) [mm] | MIC (Escherichia coli [5]) [µg/mL] | MIC (Streptococcus pyogenes [6]) [µg/mL] | inhibition zone (IZ) [7] [mm] | MIC (Streptococcus agalactiae [8]) [µg/mL] | inhibition zone (IZ) (Streptococcus pneumoniae [9]) [mm] | Activity (Candida albicans) | MIC [10] [µg/mL] | MIC (Staphylococcus aureus [11]) [µg/mL] | inhibition zone (IZ) (Pseudomonas aeruginosa [12]) [mm] | MIC (Pseudomonas aeruginosa [13]) [µg/mL] | inhibition zone (IZ) (Escherichia coli [14]) [mm] |
| --- | --- | --- | --- | --- | --- | --- | --- | --- | --- | --- | --- | --- | --- | --- | --- |
| O=C(Cn1c2ccccc2c2nc3ccccc3nc21)N1N=C(c2cc3ccccc3o2)CC1c1ccccc1 (centres undefined) | 8 | 12 | 2 (≈ 3.83 µM) | 16 | 8 (≈ 15.3 µM) | 28.5 (≈ 54.6 µM) | 8 | 28.5 (≈ 54.6 µM) | 20 | inactive | 17 (≈ 32.6 µM) | 2.5 (≈ 4.79 µM) | 11 | 15.5 (≈ 29.7 µM) | 14 |
| O=C(Cn1c2ccccc2c2nc3ccccc3nc21)N1N=C(c2cc3ccccc3o2)CC1/C=C/c1ccccc1 (centres undefined) | 9 | 10 | 10 (≈ 18.3 µM) | 14 | 20.5 (≈ 37.4 µM) | 26.5 (≈ 48.4 µM) | 10 | 22.5 (≈ 41.1 µM) | 12 | inactive | 14.5 (≈ 26.5 µM) | 4.5 (≈ 8.22 µM) | 10 | 18.5 (≈ 33.8 µM) | 8 |
| O=C(Cn1c2ccccc2c2nc3ccccc3nc21)N1N=C(c2cc3ccccc3o2)CC1c1ccccc1Cl (centres undefined) | 10 | 12 | 7 (≈ 12.6 µM) | 11 | 21.5 (≈ 38.7 µM) | 25 (≈ 45 µM) | 9 | 30 (≈ 54 µM) | 14 | inactive | 15 (≈ 27 µM) | 10 (≈ 18 µM) | 9 | 17.5 (≈ 31.5 µM) | 8 |
| C[C@@H]1CN(c2c(F)c(N)c3c(=O)c(C(=O)O)cn(C4CC4)c3c2F)C[C@H](C)N1 [SPARFLOXACIN] | 38 | 38 | 0.04 (≈ 0.102 µM) | 36 | 0.26 (≈ 0.663 µM) | 15 (≈ 38.2 µM) | 34 | 12 (≈ 30.6 µM) | 34 | – | 0.5 (≈ 1.27 µM) | 0.25 (≈ 0.637 µM) | 33 | 4.6 (≈ 11.7 µM) | 30 |
| O=C(O)c1ccccc1C1CC(c2cc3ccccc3o2)=NN1C(=O)Cn1c2ccccc2c2nc3ccccc3nc21 (centres undefined) | 10 | 10 | 10.5 (≈ 18.6 µM) | 12 | 13 (≈ 23 µM) | 30.5 (≈ 53.9 µM) | 8 | 24 (≈ 42.4 µM) | 12 | inactive | 15 (≈ 26.5 µM) | 8.5 (≈ 15 µM) | 14 | 6.5 (≈ 11.5 µM) | 11 |
| O=C(Cn1c2ccccc2c2nc3ccccc3nc21)N1N=C(c2cc3ccccc3o2)CC1c1ccco1 (centres undefined) | 10 | 8 | 5.6 (≈ 10.9 µM) | 10 | 15 (≈ 29.3 µM) | 30 (≈ 58.6 µM) | 9 | 26.5 (≈ 51.8 µM) | 14 | inactive | 16.5 (≈ 32.3 µM) | 10.5 (≈ 20.5 µM) | 8 | 21 (≈ 41.1 µM) | 10 |
| COc1ccccc1C1CC(c2cc3ccccc3o2)=NN1C(=O)Cn1c2ccccc2c2nc3ccccc3nc21 (centres undefined) | 9 | 15 | 11.5 (≈ 20.8 µM) | 11 | 16.5 (≈ 29.9 µM) | 22.5 (≈ 40.8 µM) | 7 | 25 (≈ 45.3 µM) | 10 | inactive | 15.5 (≈ 28.1 µM) | 7.5 (≈ 13.6 µM) | 12 | 14.5 (≈ 26.3 µM) | 9 |
| O=C(Cn1c2ccccc2c2nc3ccccc3nc21)N1N=C(c2cc3ccccc3o2)CC1c1cccc([N+](=O)[O-])c1 (centres undefined) | 12 | 12 | 8 (≈ 14.1 µM) | 9 | 10.5 (≈ 18.5 µM) | 28 (≈ 49.4 µM) | 10 | 26 (≈ 45.9 µM) | 14 | inactive | 13 (≈ 22.9 µM) | 12.5 (≈ 22.1 µM) | 16 | 5.5 (≈ 9.71 µM) | 13 |
